In brackets after ≈: the same amount, converted by molar mass.
Tests used:
[1] = Cytotoxicity against primary HUVEC measured after 48 hrs by MTT assay; assay type: toxicity, cell-based; details: human
[2] = tested on: Mycobacterium tuberculosis; experiment: Growth inhibition of Mycobacterium tuberculosis H37Ra ATCC 25177 at dormant stage at 100 ug/ml measured after 12 days by XTT dye based two fold dilution method relative to control; assay type: functional; details: H37Ra ATCC 25177, 288 h, read-out: GI
Outline: (§1)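 MTB H37Ra was grown in Dubos medium, then exposed in Mycobacterium pheli minimal medium (pH 6.6) to compounds dissolved in DMSO. The assay ended on day 8 (active) or day 12 (dormant). Viable cells were measured by XTT reduction menadione assay at 470 nm, blank-corrected, relative to vehicle control. Triplicates were expressed as mean ± SD. MIC came from dose-response curves.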

[3] = Cytotoxicity against […]-differentiated human THP1 cells assessed as growth inhibition at 100 ug/ml measured after 48 hrs by MTT assay relative to control; assay type: toxicity, cell-based, THP-1; details: read-out: GI
Outline: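 MTT assay with 48 h compound exposure. THP-1 macrophages made by 24 h PMA treatment. Each concentration tested in triplicate in one experiment. % cytotoxicity = (control−test)/(control−blank)×100, with control = cells + DMSO and blank = medium without cells. IC50 from % survival versus concentration plots.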

[4] = Selectivity index, ratio of GI50 for […]-differentiated human THP1 cells to MIC for Mycobacterium tuberculosis H37Ra ATCC 25177 at dormant stage; assay type: toxicity, cell-based, THP-1; details: read-out: Selectivity Index
Outline: (§2)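 SI is the cell-line GI50 divided by the dormant-stage mycobacterial MIC. […] THP-1 macrophages were PMA-differentiated for 24 h.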

[5] = tested on: Mycobacterium tuberculosis; experiment: Growth inhibition of Mycobacterium bovis BCG ATCC 35743 at dormant stage at 100 ug/ml measured after 12 days by nitrate reductase dye based two fold dilution method relative to control; assay type: functional; details: BCG str. ATCC 35743, 288 h, read-out: GI
Outline: (§3)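 M. bovis BCG was grown in Dubos medium and assayed in Mycobacterium pheli minimal medium (pH 6.6), with compounds from DMSO stocks. Incubation lasted 8 days for active and 12 days for dormant cultures. Viability was read by nitrate reductase at 540 nm against cell-free blanks, with vehicle set as 100% growth. Primary screen was at 30, 10 and 3 µg/ml, in triplicate, mean ± SD. MIC was taken from dose-response curves.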

[6] = Cytotoxicity against human PANC1 cells measured after 48 hrs by MTT assay; assay type: toxicity, cell-based, PANC-1
[7] = Cytotoxicity against human A549 cells assessed as growth inhibition at 100 ug/ml measured after 48 hrs by MTT assay relative to control; assay type: toxicity, cell-based; details: read-out: GI
[8] = tested on: Mycobacterium tuberculosis; experiment: Growth inhibition of Mycobacterium bovis BCG ATCC 35743 at dormant stage at 10 ug/ml measured after 12 days by nitrate reductase dye based two fold dilution method relative to control; assay type: functional; details: BCG str. ATCC 35743, 288 h, read-out: GI; outline: as §3
[9] = tested on: Mycobacterium tuberculosis; experiment: Growth inhibition of Mycobacterium bovis BCG ATCC 35743 at dormant stage measured after 12 days by nitrate reductase dye based two fold dilution method; assay type: functional; details: BCG str. ATCC 35743, 288 h; outline: as §3
[10] = tested on: Mycobacterium tuberculosis; experiment: Growth inhibition of Mycobacterium bovis BCG ATCC 35743 at dormant stage at 50 ug/ml measured after 12 days by nitrate reductase dye based two fold dilution method relative to control; assay type: functional; details: BCG str. ATCC 35743, 288 h, read-out: GI; outline: as §3
[11] = tested on: Mycobacterium tuberculosis; experiment: Growth inhibition of Mycobacterium tuberculosis H37Ra ATCC 25177 at active stage at 12.5 ug/ml measured after 8 days by XTT dye based two fold dilution method relative to control; assay type: functional; details: H37Ra ATCC 25177, 192 h, read-out: GI
Staphylococcus aureus = experiment: Antibacterial activity against of Staphylococcus aureus NCIM 2010 measured after 12 hrs; assay type: functional; details: NCIM 2010, 12 h
Outline: (§4)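 Bacteria grown in LB at 37 °C and 180 rpm to OD 1. Compounds added to wells, then 0.1% inoculum of 1 OD culture (620 nm). Growth read as OD at 620 nm after 8 h for gram-negative and after 12 h for gram-positive strains.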

Pseudomonas fluorescens [12] = experiment: Growth inhibition of Pseudomonas fluorescens NCIM 2036 at 10 ug/ml measured after 8 hrs relative to control; assay type: functional; details: NCIM 2036, 8 h, read-out: GI; outline: as §4
Bacillus subtilis [13] = experiment: Growth inhibition of Bacillus subtilis NCIM 2079 at 10 ug/ml measured after 12 hrs relative to control; assay type: functional; details: NCIM 2079, 12 h, read-out: GI; outline: as §4
[14] = tested on: Mycobacterium tuberculosis; experiment: Growth inhibition of Mycobacterium tuberculosis H37Ra ATCC 25177 at dormant stage at 3.13 ug/ml measured after 12 days by XTT dye based two fold dilution method relative to control; assay type: functional; details: H37Ra ATCC 25177, 288 h, read-out: GI; outline: as §1
Pseudomonas fluorescens [15] = experiment: Growth inhibition of Pseudomonas fluorescens NCIM 2036 at 3 ug/ml measured after 8 hrs relative to control; assay type: functional; details: NCIM 2036, 8 h, read-out: GI; outline: as §4
Pseudomonas fluorescens [16] = experiment: Antibacterial activity against Pseudomonas fluorescens NCIM 2036 measured after 8 hrs; assay type: functional; details: NCIM 2036, 8 h; outline: as §4
[17] = tested on: Mycobacterium tuberculosis; experiment: Growth inhibition of Mycobacterium tuberculosis H37Ra ATCC 25177 at active stage at 100 ug/ml measured after 8 days by XTT dye based two fold dilution method relative to control; assay type: functional; details: H37Ra ATCC 25177, 192 h, read-out: GI; outline: as §1
[18] = tested on: Mycobacterium tuberculosis; experiment: Growth inhibition of Mycobacterium bovis BCG ATCC 35743 at active stage at 0.78 ug/ml measured after 8 days by nitrate reductase dye based two fold dilution method relative to control; assay type: functional; details: BCG str. ATCC 35743, 192 h, read-out: GI; outline: as §3
Escherichia coli [19] = experiment: Growth inhibition of Escherichia coli NCIM 2688 at 10 ug/ml measured after 8 hrs relative to control; assay type: functional; details: NCIM 2688, 8 h, read-out: GI; outline: as §4
Escherichia coli [20] = experiment: Growth inhibition of Escherichia coli NCIM 2688 at 30 ug/ml measured after 8 hrs relative to control; assay type: functional; details: NCIM 2688, 8 h, read-out: GI; outline: as §4
[21] = tested on: Mycobacterium tuberculosis; experiment: Growth inhibition of Mycobacterium bovis BCG ATCC 35743 at active stage at 25 ug/ml measured after 8 days by nitrate reductase dye based two fold dilution method relative to control; assay type: functional; details: BCG str. ATCC 35743, 192 h, read-out: GI; outline: as §3
[22] = Selectivity index, ratio of GI50 for human PANC1 cells to MIC for Mycobacterium tuberculosis H37Ra ATCC 25177 at dormant stage; assay type: toxicity, cell-based, PANC-1; details: read-out: Selectivity Index; outline: as §2
Candida albicans = experiment: Antifungal activity against Candida albicans NCIM 3471 by standard agar method; assay type: functional
Outline: (§5)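 MICs determined by standard agar method; DMSO as solvent control.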

[23] = Antifungal activity against Fusarium oxysporum NCIM 1332 by standard agar method; assay type: functional; outline: as §5
[24] = tested on: Mycobacterium tuberculosis; experiment: Growth inhibition of Mycobacterium tuberculosis H37Ra ATCC 25177 at dormant stage at 0.78 ug/ml measured after 12 days by XTT dye based two fold dilution method relative to control; assay type: functional; details: H37Ra ATCC 25177, 288 h, read-out: GI; outline: as §1
Bacillus subtilis [25] = experiment: Growth inhibition of Bacillus subtilis NCIM 2079 at 3 ug/ml measured after 12 hrs relative to control; assay type: functional; details: NCIM 2079, 12 h, read-out: GI; outline: as §4
[26] = tested on: Mycobacterium tuberculosis; experiment: Growth inhibition of Mycobacterium bovis BCG ATCC 35743 at active stage measured after 8 days by nitrate reductase dye based two fold dilution method; assay type: functional; details: BCG str. ATCC 35743, 192 h; outline: as §3
[27] = Selectivity index, ratio of GI50 for human A549 cells to MIC for Mycobacterium tuberculosis H37Ra ATCC 25177 at dormant stage; assay type: toxicity, cell-based; details: read-out: Selectivity Index; outline: as §2
[28] = tested on: Mycobacterium tuberculosis; experiment: Growth inhibition of Mycobacterium tuberculosis H37Ra ATCC 25177 at dormant stage at 1.56 ug/ml measured after 12 days by XTT dye based two fold dilution method relative to control; assay type: functional; details: H37Ra ATCC 25177, 288 h, read-out: GI; outline: as §1

SMILES | GI50 at 48 h [1] [µg/mL] | inhibition of growth at 100 µg/mL [2] [%] | inhibition at 48 h, 100 ug/ml [3] [%] | selectivity ratio [4] | inhibition of growth at 100 µg/mL [5] [%] | GI50 at 48 h [6] [µg/mL] | inhibition at 48 h, 100 ug/ml [7] [%] | inhibition of growth at 10 µg/mL [8] [%] | IC50 [9] [µg/mL] | IC90 [9] [µg/mL] | inhibition of growth at 50 µg/mL [10] [%] | inhibition of growth at 12.5 µg/mL [11] [%] | MIC (Staphylococcus aureus) [µg/mL] | inhibition of growth at 10 µg/mL (Pseudomonas fluorescens [12]) [%] | inhibition of growth at 10 µg/mL (Bacillus subtilis [13]) [%] | inhibition of growth at 3.13 µg/mL [14] [%] | inhibition of growth at 3 µg/mL (Pseudomonas fluorescens [15]) [%] | MIC (Pseudomonas fluorescens [16]) [µg/mL] | inhibition of growth at 100 µg/mL [17] [%] | inhibition of growth at 0.78 µg/mL [18] [%] | further results
Cc1cccc2cc(/C=C3\SC(=S)NC3=O)c(Cl)nc12 | > 100 | 104 | 2.58 | 7.8 | 95 | > 100 | 32.9 | -5.12 | 5.1 (≈ 15.9 µM) | 9.5 (≈ 29.6 µM) | 100 | 76.3 | > 30 | 22.9 | -0.291 | -0.35 | 16.9 | > 30 | 113 | -28.7 | inhibition of growth at 10 µg/mL (Escherichia coli [19]): 27.5%; inhibition of growth at 30 µg/mL (Escherichia coli [20]): 39.9%; inhibition of growth at 25 µg/mL [21]: 99.3%; selectivity ratio [22]: 7.8; MIC (Candida albicans): 200 µg/mL (≈ 623 µM); MIC [23]: 200 µg/mL (≈ 623 µM); inhibition of growth at 0.78 µg/mL [24]: -16.1%; inhibition of growth at 3 µg/mL (Bacillus subtilis [25]): 3.54%; IC50 [26]: 3.7 µg/mL (≈ 11.5 µM); IC90 [26]: 6.5 µg/mL (≈ 20.3 µM); selectivity ratio [27]: 7.8; inhibition of growth at 1.56 µg/mL [28]: -17.5%
COc1ccc2nc(Cl)c(/C=C3\SC(=S)NC3=O)cc2c1 | > 100 | 91.6 | 30.2 | 20.8 | 97.7 | > 100 | 22.2 | -14 | 2.9 (≈ 8.61 µM) | 6.8 (≈ 20.2 µM) | 99 | 85.2 | 7.86 (≈ 23.3 µM) | 81.8 | 22.7 | 4.7 | 76.2 | > 30 | 90.3 | -67.9 | inhibition of growth at 10 µg/mL (Escherichia coli [19]): -36.1%; inhibition of growth at 30 µg/mL (Escherichia coli [20]): 61.2%; inhibition of growth at 25 µg/mL [21]: 88.2%; selectivity ratio [22]: 20.8; MIC (Candida albicans): 150 µg/mL (≈ 445 µM); MIC [23]: 125 µg/mL (≈ 371 µM); inhibition of growth at 0.78 µg/mL [24]: -36%; inhibition of growth at 3 µg/mL (Bacillus subtilis [25]): 1.79%; IC50 [26]: 3.7 µg/mL (≈ 11 µM); IC90 [26]: 5 µg/mL (≈ 14.8 µM); selectivity ratio [27]: 20.8; inhibition of growth at 1.56 µg/mL [28]: -25.3%

— ChEMBL document CHEMBL3877264, “Quinolidene-rhodanine conjugates: Facile synthesis and biological evaluation” (Eur J Med Chem, 2017)
